# Assay results from PubChem BioAssay.
# Calls of active or inactive are those of the source.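 Rule for the calls, unless noted: active = viability at or below 10% of carrier control in both of two separate runs; inconclusive = viability at or below 10% in only one of the two runs; inactive = the rest.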
# How the values were obtained:
# [1] = Her2 expression decrease, cell viability multiplex – SKBR3 breast tumor cells, AlphaScreen, ATP viability, primary screen (AID 461;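 active = Her2 level under about 52% in both replicate screens, with viability over 70% of control, limit read from the data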;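 for Her2 level: lower value means less Her2 protein in the cells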;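 for viability: percent of carrier control wells set as 100% viability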); conditions: SKBR3 Her2 protein level, 18-24 h, measured here: SKBR3 viability, ATP luminescence, at 10 µM
# [2] = biological target: Receptor tyrosine-protein kinase erbB-2 (Homo sapiens) (UniProt P04626); experiment: as above; conditions: 18-24 h, at 10 µM, stronger effect = lower value
# [3] = reduced viability of SK-BR-3 breast cancer cells – cell-based, 24 h, human, pilot screen (AID 572); conditions: SK-BR-3 viability, CellTiter-Glo luminescence, at 10 µM, stronger effect = lower value;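 note: compound exposure lasted between 18 and 24 h rather than exactly 24 h; 100% = carrier-treated control wells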
# [4] = HUVEC growth inhibition – cell-based, human, primary screen (AID 575;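 active = viability at or below 30% in both replicate assays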;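 note: 100% = median of untreated cell wells with 0.1% DMSO on each plate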); conditions: HUVEC proliferation, CellTiter-Glo luminescence, 72 h; at 10 µM; stronger effect = lower value
# Outline: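 Test system: HUVEC primary cells. Quantity: 1250 endothelial cells in each well. Dosing: single-point 10 µM, DMSO 0.1% final. Incubation: 72 h treatment at 37 °C. Measured by: CTG luminescence. Control set: DMSO cell controls and MePR drug controls. Plate: collagen-coated 384-well format.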
# [5] = H69AR cell proliferation blockers – human, duplicate replicates, primary screen (AID 580;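 active = viability at or under a set limit in both replicates, limit being median viability minus 3 SD, cut at about 48% in these data, passing the limit was not always enough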;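 note: 100% = mean luminescence of untreated wells and 0% = no signal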); conditions: H69AR lung tumor cells viability, ATP luminescence, 72 h; at 10 µM; stronger effect = lower value
# [6] = MRP1 drug-resistance reversers in H69AR cells – cell-based, doxorubicin co-treatment, pilot screen (AID 601;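 active = viability loss from added drug above about 55%, and viability with drug at most 40%, in both replicates, limit read from the data, passing the limit was not always enough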); conditions: CellTiter-Glo, 72 h, at 10 µM; for differential viability (reversal): stronger effect = higher value
# [7] = yeast transport mutant growth inhibition pilot in 384-well plates, post-Golgi transport modulator project (AID 636; in the data active = inhibition above about 31%); conditions: absorbance 615 nm, about 18 h, stronger effect = higher value
# [8] = growth suppression of yeast trafficking mutant, preliminary HTS, modulators of trafficking downstream of Golgi apparatus project, 1536-format plate, OD 615 nm (AID 637; in the data active = inhibition above about 30%); conditions: yeast transport mutant growth, absorbance 615 nm, 18 h; stronger effect = higher value
# [9] = H69AR cells + 2 uM doxorubicin, measured here: viability with 2 uM doxorubicin, stronger effect = lower value
# [10] = H69AR cells, compound alone cytotoxicity
# Chain of Receptor tyrosine-protein kinase erbB-2 (Homo sapiens) (P04626 whole entry, looked up): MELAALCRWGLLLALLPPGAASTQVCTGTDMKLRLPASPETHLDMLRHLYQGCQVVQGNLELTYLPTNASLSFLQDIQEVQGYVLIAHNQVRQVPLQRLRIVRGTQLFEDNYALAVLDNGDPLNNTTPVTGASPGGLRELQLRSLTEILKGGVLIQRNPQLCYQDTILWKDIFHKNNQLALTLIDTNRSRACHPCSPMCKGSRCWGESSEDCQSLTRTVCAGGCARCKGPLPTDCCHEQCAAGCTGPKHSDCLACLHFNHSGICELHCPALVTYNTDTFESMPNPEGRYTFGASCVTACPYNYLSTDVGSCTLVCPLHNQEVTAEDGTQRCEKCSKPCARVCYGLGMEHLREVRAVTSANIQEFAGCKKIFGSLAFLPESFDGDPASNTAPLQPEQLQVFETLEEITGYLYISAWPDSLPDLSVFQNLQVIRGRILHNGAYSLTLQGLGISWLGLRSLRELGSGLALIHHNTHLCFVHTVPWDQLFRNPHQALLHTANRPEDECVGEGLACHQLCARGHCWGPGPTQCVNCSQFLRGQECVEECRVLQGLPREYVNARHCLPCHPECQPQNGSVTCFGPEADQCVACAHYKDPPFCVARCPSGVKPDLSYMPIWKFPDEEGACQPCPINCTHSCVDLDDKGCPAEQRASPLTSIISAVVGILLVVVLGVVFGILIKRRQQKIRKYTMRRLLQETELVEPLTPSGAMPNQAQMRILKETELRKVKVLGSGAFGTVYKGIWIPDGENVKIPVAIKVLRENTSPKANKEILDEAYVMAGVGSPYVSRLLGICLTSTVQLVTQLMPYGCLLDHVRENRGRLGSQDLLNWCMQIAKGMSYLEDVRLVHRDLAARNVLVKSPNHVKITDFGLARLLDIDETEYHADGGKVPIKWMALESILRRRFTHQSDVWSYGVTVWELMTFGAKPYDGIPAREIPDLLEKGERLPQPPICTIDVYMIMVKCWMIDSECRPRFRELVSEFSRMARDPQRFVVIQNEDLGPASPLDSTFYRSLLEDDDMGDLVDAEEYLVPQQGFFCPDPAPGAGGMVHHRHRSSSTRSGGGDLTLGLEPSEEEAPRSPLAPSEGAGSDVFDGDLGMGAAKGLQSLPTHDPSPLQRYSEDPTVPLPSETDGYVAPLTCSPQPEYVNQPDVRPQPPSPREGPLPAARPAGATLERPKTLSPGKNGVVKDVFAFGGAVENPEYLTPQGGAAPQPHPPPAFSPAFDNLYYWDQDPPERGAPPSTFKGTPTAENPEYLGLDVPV
Structure (SMILES),viability [1] [%],Her2 level [2],viability [3],viability [4],viability [5],differential viability (reversal) ([6]; H69AR cells + 2 uM doxorubicin),"viability [6, 9] [%]","viability [6, 10] [%]",inhibition [7],inhibition [8]
CCCn1c(=O)[nH]c(=O)c2[nH]cnc21,104,92% (inactive),104% (inactive),98.1% (inactive),100% (inactive),3.64% (inactive),96.7,100,–,–
CCCCC1C(=O)N(c2ccccc2)N(c2ccccc2)C1=O,99,90.5% (inactive),99% (inactive),99.1% (inactive),98.5% (inactive),7.41% (inactive),91.1,98.5,–,–
Cc1cc(NC(=O)C2=C(O)c3ccccc3S(=O)(=O)N2C)no1,96.5,113% (inactive),96.5% (inactive),109% (inactive),112% (inactive),16.9% (inactive),94.7,112,–,–
NC(N)=NS(=O)(=O)c1ccc(N)cc1,100,105% (inactive),100% (inactive),89.2% (inactive),98.8% (inactive),-2.93% (inactive),102,98.8,–,–
COc1ccc(C2CNC(=O)C2)cc1OC1CCCC1 (stereo not drawn),115,121% (inactive),115% (inactive),114% (inactive),109% (inactive),18.8% (inactive),90.6,109,–,–
O=c1n(CCCN2CCN(c3cccc(Cl)c3)CC2)nc2ccccn12,81,93% (inactive),81% (inactive),99.2% (inactive),87.3% (inactive),-7.03% (inactive),94.3,87.3,–,–
O=C(O)c1cccnc1Nc1cccc(C(F)(F)F)c1,100,98.5% (inactive),100% (inactive),86.4% (inactive),108% (inactive),13.5% (inactive),94.5,108,–,–
OC(CCN1CCCCC1)(c1ccccc1)C1CCCCC1 (stereo not drawn),69.5,99.5% (inactive),69.5% (inactive),84.9% (inactive),92.2% (inactive),-0.69% (inactive),92.9,92.2,–,–
Cc1ccc(C(=O)NCc2ccc3c(c2)OCO3)cc1S(=O)(=O)N1CCCCC1,91.5,100% (inactive),91.5% (inactive),96.6% (inactive),96.2% (inactive),-2.33% (inactive),98.5,96.2,-3.2% (inactive),-7.14% (inactive)
C[C@]12CCC(=O)C=C1CC[C@@H]1[C@@H]2C(=O)C[C@@]2(C)[C@H]1CC[C@]2(O)C(=O)CO,82.5,110% (inactive),82.5% (inactive),98% (inactive),101% (inactive),12.6% (inactive),88.8,101,–,–
CN(C)CCOC(c1ccccc1)c1ccccc1 (tested in a mixture with another compound),93.5,106% (inactive),93.5% (inactive),98.9% (inactive),103% (inactive),19.3% (inactive),83.7,103,–,–
CC(=O)OCC(=O)[C@@]12OC3(CCCC3)O[C@@H]1C[C@H]1[C@@H]3CCC4=CC(=O)C=C[C@]4(C)[C@@]3(F)[C@@H](O)C[C@@]12C,132,91.5% (inactive),132% (inactive),86.6% (inactive),83.1% (inactive),2.75% (inactive),80.3,83.1,–,–
CC(C)(C)NC[C@H](O)COc1nsnc1N1CCOCC1,112,110% (inactive),112% (inactive),99.8% (inactive),106% (inactive),2.23% (inactive),104,106,–,–
Cc1ccc2ncnc(NCCCN3CCOCC3)c2c1,98.5,120% (inactive),98.5% (inactive),91.4% (inactive),101% (inactive),-0.115% (inactive),102,101,-0.79% (inactive),5.41% (inactive)
CN(CC(=O)Nc1nccs1)S(=O)(=O)c1ccc(F)cc1,82,114% (inactive),82% (inactive),92.1% (inactive),95.2% (inactive),-7.69% (inactive),103,95.2,0.78% (inactive),-4.75% (inactive)
N#Cc1c(NC(NC(=O)c2ccco2)C(=O)c2ccccc2)sc2c1CCCC2 (stereo not drawn),86.5,73.5% (inactive),86.5% (inactive),70.7% (inactive),86.4% (inactive),-6.42% (inactive),92.8,86.4,80.4% (active),18% (inactive)
C[C@@H]1C[C@H]2[C@@H]3CCC4=CC(=O)C=C[C@]4(C)[C@@]3(F)[C@@H](O)C[C@]2(C)[C@@]1(O)C(=O)COP(=O)(O)O,99,125% (inactive),99% (inactive),102% (inactive),97.9% (inactive),-24.3% (inactive),122,97.9,–,–
CCCC1CC(C)(C(=O)Cn2[nH]c(=O)ccc2=O)OC1=O (stereo not drawn),84,95.5% (inactive),84% (inactive),105% (inactive),91.8% (inactive),-3.6% (inactive),95.4,91.8,-4% (inactive),5.08% (inactive)
Cc1cc(=O)n2nc(-c3ccccc3)sc2n1,101,92.5% (inactive),101% (inactive),97.2% (inactive),92.3% (inactive),4.42% (inactive),87.8,92.3,-3.73% (inactive),1.11% (inactive)
COC(=O)[C@@H](N)Cc1ccc(O)cc1,106,108% (inactive),106% (inactive),82.9% (inactive),109% (inactive),15.7% (inactive),93.8,109,–,–
Cc1ccc(C)c(OCCCC(C)(C)C(=O)O)c1,130,104% (inactive),130% (inactive),100% (inactive),109% (inactive),17.2% (inactive),91.5,109,–,–
CC[N+](C)(C)c1cccc(O)c1,97.5,94.5% (inactive),97.5% (inactive),81.1% (inactive),95% (inactive),9.69% (inactive),85.3,95,–,–
CCOc1ccc(Cl)cc1S(=O)(=O)N1CCCC1,100,94.5% (inactive),100% (inactive),101% (inactive),88.8% (inactive),-5.74% (inactive),94.5,88.8,-4.34% (inactive),-1.11% (inactive)
CCOC(=O)N1CCN(c2cc3nccnc3cc2F)CC1,114,92% (inactive),114% (inactive),84.5% (inactive),99.3% (inactive),5.61% (inactive),93.7,99.3,-7.03% (inactive),-4.17% (inactive)
